Laboratory results reported in ChEMBL document CHEMBL1156152, “Targeted delivery of paclitaxel to tumor cells: synthesis and in vitro evaluation” (J Med Chem, 2010).
Calls of active or inactive are those of the source. The rule behind the calls is not given here.

Experiments:
[1] = (§1) Cytotoxicity against paclitaxel-sensitive human KB3-1 cells assessed as decrease in cell viability after 72 hrs by neutral red dye assay; assay type: functional, cell-based; details: KB 3-1, 72 h
How it was run: (§2)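 KB-3-1 head and neck cancer cells kept in D-MEM/F12 with 10% FBS, penicillin/streptomycin, 2 mM L-glutamine, 37 °C, 5% CO2. Seeded 20,000 cells/well, adhered 24 h, then given varying concentrations in triplicate for 72 h. Viable cells took up neutral red (50 μg/ml, 30 min); dye dissolved in 0.5 N HCl with 35% ethanol, absorbance 570 nm.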

[2] = system: KB 3-1; assay: as §1; assay type: functional, cell-based; how it was run: as §2
[3] = system: KB-V1; assay: Cytotoxicity against paclitaxel-resistant human KBV1 cells assessed as decrease in cell viability after 72 hrs by neutral red dye assay; assay type: functional, cell-based
How it was run: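 KB-V1 cells grown in D-MEM/F12 with 10% FBS, penicillin/streptomycin, 2 mM L-glutamine and vinblastine (1 μg/ml), 37 °C, 5% CO2. Plated at 20,000 cells/well, adhered 24 h, treated with graded concentrations in triplicate for 72 h; neutral red (50 μg/ml, 30 min) uptake, dye extracted in acidic ethanol, read at 570 nm.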

[4] = system: HUVEC; assay: Cytotoxicity against TPA-treated HUVEC assessed as decrease in cell viability after 72 hrs by neutral red dye assay; assay type: cell-based; details: human
How it was run: (§3)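 HUVECs cultured overnight with or without TPA (100 nM phorbol ester) to induce tissue factor, then plated 20,000 cells/well, adhered 24 h, and exposed to graded drug concentrations for 72 h in triplicate. Viability read by neutral red uptake (50 μg/ml, 30 min, 37 °C), PBS washes, dye extracted in 0.5 N HCl/35% ethanol, absorbance at 570 nm.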

[5] = system: HUVEC; assay: Cytotoxicity against HUVEC assessed as decrease in cell viability after 72 hrs by neutral red dye assay; assay type: cell-based; details: human; how it was run: as §3

SMILES	IC50 [1] [nM]	Activity [2]	Activity [3]	Activity [4]	Activity [5]
CC(=O)O[C@H]1C(=O)[C@@]2(C)[C@H]([C@H](OC(=O)c3ccccc3)[C@]3(O)C[C@H](OC(=O)[C@H](OC(=O)CCC(=O)N[C@@H](Cc4ccccc4)C(=O)N[C@@H](Cc4ccccc4)C(=O)N[C@@H](CCCNC(=N)N)C(=O)CCl)[C@@H](NC(=O)c4ccccc4)c4ccccc4)C(C)=C1C3(C)C)[C@]1(OC(C)=O)CO[C@@H]1C[C@@H]2O	12	Dose-dependent effect	inactive	Not Active	–
CC(=O)O[C@H]1C(=O)[C@]2(C)[C@@H](OC(=O)CCC(=O)N[C@@H](Cc3ccccc3)C(=O)N[C@@H](Cc3ccccc3)C(=O)N[C@@H](CCCNC(=N)N)C(=O)CCl)C[C@H]3OC[C@@]3(OC(C)=O)[C@H]2[C@H](OC(=O)c2ccccc2)[C@]2(O)C[C@H](OC(=O)[C@H](O)[C@@H](NC(=O)c3ccccc3)c3ccccc3)C(C)=C1C2(C)C	130	Dose-dependent effect	inactive	–	–
CC(=O)O[C@H]1C(=O)[C@@]2(C)[C@H]([C@H](OC(=O)c3ccccc3)[C@]3(O)C[C@H](OC(=O)[C@H](O)[C@@H](NC(=O)c4ccccc4)c4ccccc4)C(C)=C1C3(C)C)[C@]1(OC(C)=O)CO[C@@H]1C[C@@H]2O [PACLITAXEL]	1.2	–	inactive	Active	Active
